Reference: PubChem BioAssay AID2465 (Broad Institute, 2010)
Where “and” joins values, the source holds several entries; their conditions need not be identical. Equal values may be shown once. Screen size: about 24,000 compounds; fewer than 10 were called active. No stated cut-off is given here; in the data, active means caspase activation above about 5.9%; inconclusive means no clear call, values can overlap the other calls; inactive means below about 2.2%. These entries were drawn from the full list.

Experiment: Bcl2-A1 antagonists releasing BIM, apoptosis – cell-based, luminescence, HTS, two replicates, primary screen (AID 2465)
Details: MEF A1-2A-BIM cells, caspase-Glo luminescence, 3 h; stronger effect = higher value; percent of clofoctol response, DMSO zero; concentration not given here
Outline: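 System: mouse embryonic fibroblasts co-expressing A1 and BIM (A1-2A-BIM), primed for A1 dependence; amount: 2500 cells/well; doses: 50 nL pinned compound; schedule: cells settled overnight, compound exposure 3 h at 37 °C, 5% CO2; detection: Caspase-Glo 3/7 luminescence, 1 h at room temperature; read-out: Caspase-3/7 activation, seen as rise in luminescence signal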
With `COc1ccc(S(=O)(=O)Nc2ccc3c(c2)C(=O)N([C@@H](C)CO)C[C@H](C)[C@H](CN(C)S(=O)(=O)c2c(C)noc2C)OCCCC[C@@H](C)O3)cc1` the caspase activation was 0.0111% (inactive).
In the case of `C[C@@H]1CCCCO[C@@H](CN(C)C(=O)NC2CCCCC2)[C@H](C)CN([C@H](C)CO)C(=O)c2cc(NC(=O)c3ccccc3)ccc2O1`, the caspase activation is reported as 0.223% (inactive).
For `C[C@H]1CN([C@@H](C)CO)C(=O)c2cccc(NS(=O)(=O)c3ccc(Cl)cc3)c2O[C@@H]1CN(C)Cc1ccc(Oc2ccccc2)cc1`, the caspase activation was 1% (inactive).
With `C[C@H](CO)N1C[C@H](C)[C@H](CN(C)Cc2ccc(C(=O)O)cc2)Oc2ccc(NS(=O)(=O)c3cn(C)cn3)cc2CC1=O` the caspase activation was -0.00308% (inactive).
With `C[C@@H]1CN([C@H](C)CO)C(=O)Cc2cc(NC(=O)c3ccncc3)ccc2O[C@H]1CN(C)S(=O)(=O)c1cccs1` the caspase activation was 0.361% (inactive).
For `COc1ccc(CN(C)C[C@@H]2OCCCC[C@@H](C)Oc3ccc(NS(=O)(=O)c4ccc(C)cc4)cc3C(=O)N([C@@H](C)CO)C[C@H]2C)cc1`, the caspase activation was 0.1% (inactive).
For `Cc1noc(C)c1S(=O)(=O)Nc1ccc2c(c1)C(=O)N([C@H](C)CO)C[C@H](C)[C@H](CN(C)C(=O)NC1CCCCC1)OCCCC[C@H](C)O2`, the caspase activation was -1.41% (inactive).
For `O=C(N/N=C/[C@H](O)[C@@H](O)[C@H](O)[C@H](O)CO)c1ccccc1O`, the caspase activation was -0.678% (inactive).
With `C[C@H]1CCCCO[C@H](CN(C)C(=O)Nc2ccc3c(c2)OCO3)[C@@H](C)CN([C@@H](C)CO)C(=O)c2cc(NC(=O)Nc3ccccc3)ccc2O1` the caspase activation was 0.0515% (inactive).
In the case of `C[C@H]1CN([C@@H](C)CO)C(=O)c2cccc(NC(=O)Nc3ccccc3)c2O[C@@H]1CN(C)C(=O)Nc1cccc2ccccc12`, the caspase activation is reported as -0.864% (inactive).
In the case of `[N-]=[N+]=NC[C@H](Cc1ccccc1)NC(=O)Nc1ccccc1`, the caspase activation is reported as -3.77% (inactive) and 0.143% (inactive).
With `COc1ccc(S(=O)(=O)Nc2ccc3c(c2)C(=O)N([C@H](C)CO)C[C@H](C)[C@@H](CN(C)Cc2ccccc2)OCCCC[C@@H](C)O3)cc1` the caspase activation was 0.258% (inactive).
In the case of `Cc1cccc(S(=O)(=O)N(C)C[C@H]2OCc3cnnn3CCCC(=O)N([C@@H](C)CO)C[C@H]2C)c1`, the caspase activation is reported as -0.906% (inactive).
In the case of `COc1ccc(S(=O)(=O)Nc2ccc3c(c2)C(=O)N([C@@H](C)CO)C[C@@H](C)[C@H](CN(C)C(=O)Nc2ccc(C(F)(F)F)cc2)OCCCC[C@@H](C)O3)cc1`, the caspase activation is reported as -0.653% (inactive).
With `C[C@@H]1CCCCO[C@@H](CN(C)S(=O)(=O)c2ccccc2)[C@H](C)CN([C@H](C)CO)C(=O)c2cc(NC(=O)Nc3ccc4c(c3)OCO4)ccc2O1` the caspase activation was -1.23% (inactive).
For `C[C@H]1CN([C@@H](C)CO)C(=O)c2cc(N(C)C)ccc2O[C@@H]1CN(C)S(=O)(=O)c1ccc(Cl)cc1`, the caspase activation was -0.761% (inactive).
In the case of `C[C@H]1CCCCO[C@@H](CN(C)S(=O)(=O)c2ccc(Cl)cc2)[C@@H](C)CN([C@@H](C)CO)C(=O)c2cc(NS(=O)(=O)c3cn(C)cn3)ccc2O1`, the caspase activation is reported as -0.712% (inactive).
For `C[C@@H]1CN([C@H](C)CO)C(=O)c2cc(NS(=O)(=O)c3ccc(F)cc3)ccc2O[C@@H]1CN(C)S(C)(=O)=O`, the caspase activation was -0.125% (inactive).
With `COc1ccc(S(=O)(=O)N(C)C[C@@H]2OCCCC[C@@H](C)Oc3ccc(NC(=O)CCCN(C)C)cc3C(=O)N([C@@H](C)CO)C[C@@H]2C)cc1` the caspase activation was 0.265% (inactive).
With `COc1ccc(S(=O)(=O)Nc2ccc3c(c2)C(=O)N([C@H](C)CO)C[C@@H](C)[C@H](CN(C)S(=O)(=O)c2ccc(Cl)cc2)OCCCC[C@@H](C)O3)cc1` the caspase activation was -1.08% (inactive).
In the case of `C[C@@H]1CCCCO[C@@H](CN(C)Cc2ccc(C(F)(F)F)cc2)[C@H](C)CN([C@H](C)CO)C(=O)c2cc(NS(=O)(=O)c3ccc(F)cc3)ccc2O1`, the caspase activation is reported as -0.24% (inactive).
For `COc1ccc(NC(=O)Nc2ccc3c(c2)C(=O)N([C@H](C)CO)C[C@H](C)[C@@H](CN(C)Cc2ccccc2)OCCCC[C@H](C)O3)cc1`, the caspase activation was 0.0689% (inactive).
For `C[C@@H]1CCCCO[C@H](CN(C)C(=O)Nc2cccc3ccccc23)[C@@H](C)CN([C@@H](C)CO)C(=O)c2cc(NC(=O)Nc3ccc(F)cc3)ccc2O1`, the caspase activation was 0.273% (inactive).
For `Cc1noc(C)c1NC(=O)N(C)C[C@@H]1Oc2c(NC(=O)CCCCCC(=O)Nc3ccccc3N)cccc2C(=O)N([C@H](C)CO)C[C@@H]1C`, the caspase activation was 1.76% (inactive).
For `C[C@H](CO)N1C[C@H](C)[C@H](CN(C)Cc2ccccc2)OCCCC[C@H](C)Oc2ccc(NC(=O)Cc3ccccc3)cc2C1=O`, the caspase activation was -0.193% (inactive).
In the case of `C[C@@H]1CN([C@@H](C)CO)C(=O)c2cccc(NC(=O)CCCCCC(=O)Nc3ccccc3N)c2O[C@H]1CN(C)C(=O)Nc1ccccc1`, the caspase activation is reported as 0.335% (inactive).
With `Cc1noc(C)c1S(=O)(=O)N(C)C[C@H]1OCCCC[C@H](C)Oc2ccc(NC(=O)c3ccccc3)cc2C(=O)N([C@@H](C)CO)C[C@H]1C` the caspase activation was -0.984% (inactive).
For `C[C@@H]1CN([C@H](C)CO)C(=O)c2cc(NC(=O)CCCN(C)C)ccc2O[C@H]1CN(C)S(=O)(=O)c1ccc(Cl)cc1`, the caspase activation was -1.33% (inactive).
For `C[C@@H]1CCCCO[C@H](CN(C)C(=O)CCCN(C)C)[C@H](C)CN([C@@H](C)CO)C(=O)c2cc(NS(=O)(=O)c3ccc(Cl)cc3)ccc2O1`, the caspase activation was 0.532% (inactive).
For `COc1ccc(NC(=O)Nc2ccc3c(c2)CC(=O)N([C@@H](C)CO)C[C@@H](C)[C@H](CN(C)C(=O)NC2CCCCC2)O3)cc1`, the caspase activation was -1.36% (inactive).
In the case of `COc1ccc(S(=O)(=O)N(C)C[C@H]2Oc3c(NS(=O)(=O)c4ccc(F)cc4)cccc3C(=O)N([C@H](C)CO)C[C@H]2C)cc1`, the caspase activation is reported as -0.361% (inactive).
In the case of `COC(=O)CCCCCCC(=O)N/N=C/c1ccc(I)cc1`, the caspase activation is reported as 0.387% (inactive).
With `C[C@@H]1CN([C@H](C)CO)C(=O)c2cc(NC(=O)Nc3ccc(C(F)(F)F)cc3)ccc2O[C@@H](C)CCCCO[C@@H]1CN(C)Cc1ccc(C(F)(F)F)cc1` the caspase activation was 0.82% (inactive).
In the case of `C[C@@H]1CN([C@@H](C)CO)C(=O)c2cc(NC(=O)CCCCCC(=O)Nc3ccccc3N)ccc2O[C@@H](C)CCCCO[C@@H]1CN(C)CC1CCCCC1`, the caspase activation is reported as 0.522% (inactive).
With `C[C@@H]1CCCCO[C@@H](CN(C)C(=O)C2CCCCC2)[C@H](C)CN([C@H](C)CO)C(=O)c2cc(NC(=O)Cc3ccccc3)ccc2O1` the caspase activation was 3.18% (inactive).
In the case of `C[C@@H]1CCCCO[C@@H](CN(C)S(=O)(=O)c2cccs2)[C@H](C)CN([C@H](C)CO)C(=O)c2cc(NC(=O)CCCN(C)C)ccc2O1`, the caspase activation is reported as 0.621% (inactive).
With `Cc1ccc(S(=O)(=O)N(C)C[C@@H]2Oc3ccc(NC(=O)NC4CCCCC4)cc3C(=O)N([C@@H](C)CO)C[C@H]2C)cc1` the caspase activation was -0.781% (inactive).
For `C[C@H](CO)N1C[C@H](C)[C@H](CN(C)C(=O)Nc2ccccc2)Oc2c(NC(=O)Nc3ccc(C(F)(F)F)cc3)cccc2C1=O`, the caspase activation was -0.159% (inactive).
For `C[C@@H]1CCCCO[C@@H](CN(C)Cc2ccc(Cl)c(Cl)c2)[C@H](C)CN([C@@H](C)CO)C(=O)c2cc(NS(C)(=O)=O)ccc2O1`, the caspase activation was -0.491% (inactive).
For `Cc1ccc(S(=O)(=O)Nc2ccc3c(c2)C(=O)N([C@@H](C)CO)C[C@@H](C)[C@H](CN(C)Cc2ccc4c(c2)OCO4)OCCCC[C@@H](C)O3)cc1`, the caspase activation was 0.694% (inactive).
For `C[C@H](CO)N1C[C@H](C)[C@@H](CN(C)C(=O)Nc2ccc(F)cc2)OCCCC[C@H](C)Oc2ccc(NC(=O)c3ccncc3)cc2C1=O`, the caspase activation was 0.454% (inactive).
For `CC(C)NC(=O)Nc1ccc2c(c1)C(=O)N([C@H](C)CO)C[C@@H](C)[C@@H](CN(C)Cc1ccncc1)O2`, the caspase activation was 1.1% (inactive).
For `C[C@@H]1CN([C@@H](C)CO)C(=O)c2cccc(NS(=O)(=O)c3ccccc3)c2O[C@@H]1CN(C)S(=O)(=O)c1ccc(F)cc1`, the caspase activation was 0.0248% (inactive).
With `COc1ccc(S(=O)(=O)Nc2ccc3c(c2)C(=O)N([C@@H](C)CO)C[C@@H](C)[C@H](CN(C)Cc2ccc(C(F)(F)F)cc2)OCCCC[C@@H](C)O3)cc1` the caspase activation was -1.2% (inactive).
In the case of `C[C@H]1CN([C@@H](C)CO)C(=O)Cc2cc(NS(=O)(=O)c3ccccc3)ccc2O[C@@H]1CN(C)Cc1ccc(C(=O)Nc2ccccc2N)cc1`, the caspase activation is reported as 1.17% (inactive).
For `Cc1noc(C)c1NC(=O)N(C)C[C@@H]1OCCCC[C@@H](C)Oc2ccc(NC(=O)C3CCCCC3)cc2C(=O)N([C@@H](C)CO)C[C@H]1C`, the caspase activation was -0.914% (inactive).
For `C[C@H]1CN([C@@H](C)CO)C(=O)Cc2cc(NC(=O)C3CCCCC3)ccc2O[C@H]1CN(C)C(=O)Nc1ccc(C(F)(F)F)cc1`, the caspase activation was 0.751% (inactive).
In the case of `C[C@@H]1CCCCO[C@H](CN(C)Cc2ccc3c(c2)OCO3)[C@H](C)CN([C@@H](C)CO)C(=O)c2cc(NS(=O)(=O)c3cn(C)cn3)ccc2O1`, the caspase activation is reported as -0.23% (inactive).
With `Cc1ccc(S(=O)(=O)Nc2ccc3c(c2)C(=O)N([C@H](C)CO)C[C@@H](C)[C@H](CN(C)C(=O)Nc2ccc(C(F)(F)F)cc2)OCCCC[C@H](C)O3)cc1` the caspase activation was -0.505% (inactive).
For `COc1ccc(CN(C)C[C@@H]2Oc3ccc(NS(=O)(=O)c4ccc(F)cc4)cc3C(=O)N([C@@H](C)CO)C[C@@H]2C)cc1`, the caspase activation was -0.363% (inactive).
In the case of `C[C@H]1CN([C@@H](C)CO)C(=O)c2cccc(NS(=O)(=O)c3ccc(Cl)cc3)c2O[C@H]1CN(C)S(=O)(=O)c1ccc(Cl)cc1`, the caspase activation is reported as -1.18% (inactive).
